# Laboratory results published in ChEMBL document CHEMBL3616442, “Unconventional Knoevenagel-type indoles: Synthesis and cell-based studies for the identification of pro-apoptotic agents” (Eur J Med Chem, 2015).
# pEC50: −log10 of the molar value.
# Experiments:
# MT4 = test: Antiproliferative activity against human MT4 cells after 96 hrs by MTT assay; format: functional, cell-based; conditions: MT4, 96 h
# How it was run: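 Exponentially growing MT-4 cells (CD4+ human T-cells carrying integrated HTLV-1 genome), seeded at 1×10^5 cells/mL in RPMI-1640 with 10% FCS and antibiotics. Serial dilutions of compound (DMSO stock 100 mM, diluted in medium), 37 °C, 5% CO₂, 96 h. Viability read by MTT. 50% inhibition versus untreated controls by linear regression. Mean ± SD of three independent determinations.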
# [1] = Cytotoxicity against human SKMES1 cells after 96 hrs by MTT assay; format: functional, cell-based; conditions: SK-MES-1, 96 h
# How it was run: (§1)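 ATCC cell lines, mycoplasma-free by Hoechst staining. Haematological lines in RPMI-1640, solid-tumour and normal fibroblast lines in their own media, all with 10% FCS and antibiotics, at 37 °C in 5% CO₂. Compounds added as serial dilutions from a 100 mM DMSO stock diluted in medium. Viability by MTT after 96 h at 37 °C. Mean ± SD of three independent determinations.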
# HepG2 = test: Cytotoxicity against human HepG2 cells after 96 hrs by MTT assay; format: functional, cell-based; conditions: HepG2, 96 h; how it was run: as §1
# [2] = Cytotoxicity against human CRL7065 cells after 96 hrs by MTT assay; format: cell-based; conditions: CRL-7065, 96 h; how it was run: as §1
# MCF7 = test: Cytotoxicity against human MCF7 cells after 96 hrs by MTT assay; format: functional, cell-based; conditions: MCF7, 96 h; how it was run: as §1
# WIL2-NS = test: Cytotoxicity against human WIL2-NS cells after 96 hrs by MTT assay; format: functional, cell-based; how it was run: as §1
# SK-MEL-28 = test: Cytotoxicity against human SK-MEL-28 cells after 96 hrs by MTT assay; format: functional, cell-based; conditions: SK-MEL-28, 96 h; how it was run: as §1
# DU-145 = test: Cytotoxicity against human DU145 cells after 96 hrs by MTT assay; format: functional, cell-based; conditions: DU-145, 96 h; how it was run: as §1
# MRC5 = test: Cytotoxicity against human MRC5 cells after 96 hrs by MTT assay; format: cell-based; conditions: MRC5, 96 h; how it was run: as §1
# CCRF-SB = test: Cytotoxicity against human CCRF-SB cells after 96 hrs by MTT assay; format: functional, cell-based; how it was run: as §1
# CCRF-CEM = test: Cytotoxicity against human CCRF-CEM cells after 96 hrs by MTT assay; format: functional, cell-based; how it was run: as §1
smiles,measurement,setting,value
Cc1ccc(S(=O)(=O)/C(C#N)=C/c2c(-c3ccccc3)[nH]c3ccccc23)cc1,pEC50,MT4,6.40
O=C(C(=Cc1c(-c2ccccc2)[nH]c2ccccc12)C(=O)c1ccccc1)c1ccccc1,pEC50,[1],< 4.00
same,pEC50,HepG2,< 4.00
same,pEC50,[2],< 4.00
same,pEC50,MCF7,< 4.00
same,pEC50,WIL2-NS,4.14
same,pEC50,SK-MEL-28,< 4.00
same,pEC50,DU-145,< 4.00
same,pEC50,MT4,5.05
same,pEC50,MRC5,< 4.00
same,pEC50,CCRF-SB,4.92
same,pEC50,CCRF-CEM,4.92
Cc1[nH]c2ccccc2c1C=C(C#N)C#N,pEC50,MT4,4.25
Cn1cc(/C=C(\C#N)S(=O)(=O)c2ccccc2)c2ccccc21,pEC50,MT4,< 4.00
O=C(/C(=C\c1c(-c2ccccc2)[nH]c2ccccc12)C(=O)C(F)(F)F)c1ccco1,pEC50,[1],4.57
same,pEC50,HepG2,4.80
same,pEC50,[2],5.09
same,pEC50,MCF7,5.00
same,pEC50,WIL2-NS,5.64
same,pEC50,SK-MEL-28,4.48
same,pEC50,DU-145,5.04
same,pEC50,MT4,6.10
same,pEC50,MRC5,4.92
same,pEC50,CCRF-SB,5.74
same,pEC50,CCRF-CEM,5.72
CCOC(=O)/C(=C\c1c(-c2ccccc2)[nH]c2ccccc12)C(C)=O,pEC50,[1],4.64
same,pEC50,HepG2,4.72
same,pEC50,[2],4.08
same,pEC50,MCF7,4.49
same,pEC50,WIL2-NS,5.57
same,pEC50,SK-MEL-28,4.52
same,pEC50,DU-145,4.96
same,pEC50,MT4,6.22
same,pEC50,MRC5,4.51
same,pEC50,CCRF-SB,5.80
same,pEC50,CCRF-CEM,5.85
COCCOC(=O)/C(C#N)=C/c1c(-c2ccccc2)[nH]c2ccccc12,pEC50,[1],5.30
same,pEC50,HepG2,4.07
same,pEC50,[2],4.12
same,pEC50,MCF7,4.92
same,pEC50,WIL2-NS,5.66
same,pEC50,SK-MEL-28,5.03
same,pEC50,DU-145,5.38
same,pEC50,MT4,5.92
same,pEC50,MRC5,< 4.00
same,pEC50,CCRF-SB,5.66
same,pEC50,CCRF-CEM,5.80
CCOP(=O)(OCC)/C(C#N)=C/c1c[nH]c2ccccc12,pEC50,MT4,4.10
CS(=O)(=O)/C(C#N)=C/c1c[nH]c2ccccc12,pEC50,MT4,< 4.00
COC(=O)/C(=C\c1c[nH]c2ccccc12)S(=O)(=O)c1ccccc1,pEC50,MT4,< 4.00
CCOC(=O)/C(=C/c1c(-c2ccccc2)[nH]c2ccccc12)C(=O)c1ccc(Cl)cc1,pEC50,MT4,5.05
N#C/C(=C\c1c(-c2ccccc2)[nH]c2ccccc12)C(=O)N1CCCCC1,pEC50,MT4,5.02
Cc1[nH]c2ccccc2c1/C=C(\C#N)S(C)(=O)=O,pEC50,MT4,< 4.00
CCOC(=O)/C(=C/c1c(-c2ccccc2)[nH]c2ccccc12)C(=O)c1ccccc1,pEC50,[1],< 4.00
same,pEC50,HepG2,4.51
same,pEC50,[2],< 4.00
same,pEC50,MCF7,4.37
same,pEC50,WIL2-NS,4.92
same,pEC50,SK-MEL-28,< 4.00
same,pEC50,DU-145,4.17
same,pEC50,MT4,5.15
same,pEC50,MRC5,< 4.00
same,pEC50,CCRF-SB,5.02
same,pEC50,CCRF-CEM,5.10
CCOC(=O)/C(C#N)=C/c1c(-c2ccccc2)[nH]c2ccccc12,pEC50,MT4,5.77
Cc1[nH]c2ccccc2c1/C=C(\C#N)S(=O)(=O)c1ccccc1,pEC50,MT4,< 4.00
CC(C)(C)C(=O)/C(C#N)=C/c1c(-c2ccccc2)[nH]c2ccccc12,pEC50,MT4,6.30
CCOC(=O)/C(=C/c1c[nH]c2ccccc12)C(=O)c1ccccc1,pEC50,MT4,< 4.00
N#CC(C#N)=Cc1c[nH]c2ccccc12,pEC50,MT4,4.44
CC(=O)/C(=C\c1c(-c2ccccc2)[nH]c2ccccc12)S(=O)(=O)c1ccc(Cl)cc1,pEC50,MT4,< 4.00
COC(=O)/C(=C\c1c(-c2ccccc2)[nH]c2ccccc12)S(=O)(=O)c1ccccc1,pEC50,MT4,6.00
CCOC(=O)/C(=C/c1c[nH]c2ccccc12)C(=O)c1ccc([N+](=O)[O-])cc1,pEC50,MT4,4.00
CC(=O)C(=Cc1c(-c2ccccc2)[nH]c2ccccc12)C(C)=O,pEC50,MT4,5.82
N#C/C(=C\c1c[nH]c2ccccc12)S(=O)(=O)c1ccccc1,pEC50,MT4,< 4.00
N#C/C(=C\c1c(-c2ccccc2)[nH]c2ccccc12)C(=O)Nc1ccc(Cl)cc1,pEC50,MT4,5.77
N#C/C(=C\c1c(-c2ccccc2)[nH]c2ccccc12)C(N)=O,pEC50,MT4,5.22
Cn1cc(/C=C(\C#N)S(C)(=O)=O)c2ccccc21,pEC50,MT4,< 4.00
CC(C)OP(=O)(OC(C)C)/C(C#N)=C/c1c(-c2ccccc2)[nH]c2ccccc12,pEC50,MT4,4.96
